Test results published in PMC12215028 (Scientific Reports, 2025).

Legend:
[1] = tested on: A549, H460, H1299, and HCC827 cell lines; experiment: MTT assay, statements over all four lines; assay type: cell-based, human; details: 48 h
In short: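 H460, H1299 and HCC827 cells were kept in RPMI1640 with 10% FBS at 37 °C and 5% CO₂. A549 cells were plated at 2,500 per well. Cells were exposed to 0–50 µM test compound (final; 3.125–50 µM twofold steps) or DMSO control for 24, 48 and 72 h. MTT was then added for 2 h at 37 °C, formazan was dissolved in DMSO, and OD was read at 570 nm. Data are mean ± standard deviation; IC50 was calculated from viability.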

p-EGFR(Y1068) = experiment: Western blot, NSCLC cell lines; assay type: cell-based, human; details: A549 and H460 cells; 50 µM
In short: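 Cells were plated at 150,000 per well and treated with test compound or DMSO for 24 h. They were lysed in RIPA buffer with PMSF, DTT, NaF, Na₃VO₄ and protease inhibitors for 30 min on ice, then spun at 13,000 rpm for 30 min at 4 °C. Protein was quantified by Bradford assay and resolved by SDS-PAGE. Blots were probed with secondary antibodies at 1:5000 for 1 h at RT, detected by chemiluminescence and quantified by densitometry.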

A549 cells = experiment: Subcutaneous xenograft mouse model; assay type: in vivo, BALB/c-nude male mice; details: 30 mg/kg
In short: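 Male BALB/c nude mice aged 6–7 weeks, under isoflurane, received 5 × 10⁶ A549 cells in 50 µL PBS plus 50 µL Matrigel subcutaneously in the flank. Groups of six received vehicle, test compound or reference compound by oral gavage three times weekly for 27 days. Vehicle was Tween 80:PEG400:ethanol:5% glucose 1:6:3:20, at 100 µL per 25 g mouse. Tumors were caliper-measured three times weekly; endpoint was about 1,500 mm³ or distress.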

[2] = tested on: A549 xenograft tumor tissue; experiment: H&E staining of xenograft tumor tissue; assay type: in vivo, BALB/c-nude male mice; details: 30 mg/kg; compared to the vehicle group
In short: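 A549 cells (5 × 10⁶ in PBS plus Matrigel) were implanted subcutaneously into the flank of male nude mice aged 6–7 weeks. Compound was given by oral gavage three times weekly. Paraffin tumor sections were deparaffinized in xylene and rehydrated through graded ethanol. They were stained with hematoxylin for 30 s, differentiated in acid alcohol (0.3% HCl in 70% ethanol) and stained with eosin for 2 min. Sections were then dehydrated, cleared and mounted, and staining was quantified by image analysis.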

p-EGFR = experiment: Immunohistochemistry of xenograft tumor tissue; assay type: in vivo, BALB/c-nude male mice; details: tumor tissues; compared to the vehicle group
In short: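 Paraffin sections of subcutaneous A549 flank tumors from nude mice were deparaffinized and rehydrated, and peroxidase was blocked with H₂O₂. Antigen retrieval used 0.01 M citrate (pH 6.0) at boiling for 10 min. Sections were blocked in normal goat serum for 1 h at RT, then incubated with anti-p-EGFR (Y1068) at 1:100 overnight at 4 °C. Detection used a biotinylated secondary (1 h, RT), ABC reagent (30 min) and DAB, with hematoxylin counterstain.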

SMILES: CC(C)=CC(=O)O[C@H]1Cc2cc3ccc(=O)oc3cc2OC1(C)C [decursin]
- cytotoxicity [1]: significant cytotoxicity at 50 µM
- p-EGFR(Y1068) expression levels (p-EGFR(Y1068)): failed to inhibit EGFR phosphorylation
- tumor size at the experimental endpoint (A549 cells; oral gavage three times per week, 27 days, vs vehicle): no statistically significant reduction
- body weight changes (A549 cells; vs control, throughout the experimental period): no significant difference
- tumor cell density (H&E) [2]: did not show a significant difference
- p-EGFR-positive cells / expression (IHC) (p-EGFR): not significantly reduced
